Test results from the RNAGym collection of RNA variant scans (doi:10.1126/science.aae0568).
Variants at the floor of the assay were thinned out.

B1: tRNA (parent)
chain: GUUCCGUUGGCGUAAUGGUAACGCGUCUCCCUCCUAAGGAGAAGACUGCGGGUUCGAGUCCCGUACGGAACG

Variants of: B1
Assay: yeast fitness relative to wild type (ratio to wild type); higher = fitter; tRNA-Arg(CCU), competitive growth, 37 C, YPD
Summary of the method: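 Genotype frequency changes were the basis for Darwinian fitness relative to wild type. The frequencies came from 100-nucleotide paired-end sequencing of gene amplicons from the start population and each end population of pooled yeast strains with tRNA-Arg(CCU) gene variants at the native locus. Competition ran in YPD at 37°C for 24 hours in six replicates, genotypes needed ≥ 100 starting reads, and estimates < 0.5 were set to 0.5.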
GUUCCGUUGGCGUAAUGGUAACGCGUCUCCCUCCUAAGGAGAAGACUGCGGGUUCGAGGCCCGUACGGAACG [U59G] gave a yeast fitness of 1.01. With GUUCCGUUGGCGUAAUGGUAACGCGUCUCCCUCCUAAGGAGAAGACUGCGGGUUCGAGACCCGUACGGAACG [U59A] the yeast fitness was 0.973. For GUUCCGUUGGCGUAAUGGUAACGCGUCUCCCUCCUAAGGAGAAGACUGCGGGUUCGAGCCCCGUACGGAACG [U59C], the yeast fitness was 1. GUUCCGUUGGCGUAAUGGUAACGCGUCUCCCUCCUAAGGAGAAGACUGCGGGUUCGGGUCCCGUACGGGGCG [A57G A69G A70G] gave a yeast fitness of 0.704. GUUCCGUUGGCGUAAUGGUAACGCGUCUCCCUCCUAAGGAGAAGACUGCGGGUUCGAAUCCCGUACGCAACG [G58A G68C] showed a yeast fitness of 1.01. With GUUCCGUUGGCGUAAUGGUAACGCGUCUCCCUCCUAAGGAGAAGACUGCGGGUUCGACUCACGUUCGGAACG [G58C C61A A65U] the yeast fitness was at most 0.5. For GUUCCGUUGGCGUAAUGGUAACGCGUCUCCCUCCUAAGGAGAAGACUGCGGGUUCGAGUCACGUACGAAACG [C61A G68A], the yeast fitness was 0.716. GUUCCGUUGGCGUAAUGGUAACGCGUCUCCCUCCUAAGGAGAAGACUGCGGGUUCGAGGCCCGUAAGGAACG [U59G C66A] showed a yeast fitness of 0.62. Variant GUUCCGUUGGCGUAAUGGUAACGCGUCUCCCUCCUAAGGAGAAGACUGCGGGUUCGAGUUGCGUACGGAACG [C60U C61G] has a yeast fitness of 0.643. In the case of GUUCCGUUGGCGUAAUGGUAACGCGUCUCCCUCCUAAGGAGAAGACUGCGGGUUCGGGUCCCGUAUGGAACG [A57G C66U], the yeast fitness is reported as 0.816. With GUUCCGUUGGCGUAAUGGUAACGCGUCUCCCUCCUAAGGAGAAGACUGCGGGUUCGAGUGCCGUACGAAACG [C60G G68A] the yeast fitness was 0.695. Work on GUUCCGUUGGCGUAAUGGUAACGCGUCUCCCUCCUAAGGAGAAGACUGCGGGUUCGCGUCCCGUCCGGACCG [A57C A65C A70C] yielded a yeast fitness of 0.571. For GUUCCGUUGGCGUAAUGGUAACGCGUCUCCCUCCUAAGGAGAAGACUGCGGGUUCGUGUCCCGUACGGAUCG [A57U A70U], the yeast fitness was 0.69. GUUCCGUUGGCGUAAUGGUAACGCGUCUCCCUCCUAAGGAGAAGACUGCGGGUUCGUGUCCAGUACGGAACG [A57U C62A] gave a yeast fitness of 0.629. With GUUCCGUUGGCGUAAUGGUAACGCGUCUCCCUCCUAAGGAGAAGACUGCGGGUUCGAGACCCGUACGGACCG [U59A A70C] the yeast fitness was 0.741. GUUCCGUUGGCGUAAUGGUAACGCGUCUCCCUCCUAAGGAGAAGACUGCGGGUUCGAAUCCUGUACGGCACG [G58A C62U A69C] gave a yeast fitness of 1.1. With GUUCCGUUGGCGUAAUGGUAACGCGUCUCCCUCCUAAGGAGAAGACUGCGGGUUCGAGUUCGGUACGGAGCG [C60U C62G A70G] the yeast fitness was 0.521. For GUUCCGUUGGCGUAAUGGUAACGCGUCUCCCUCCUAAGGAGAAGACUGCGGGUUCGACUCCCGUACGGUACG [G58C A69U], the yeast fitness was 0.846. Work on GUUCCGUUGGCGUAAUGGUAACGCGUCUCCCUCCUAAGGAGAAGACUGCGGGUUCGAAUCCCGUACCGAACG [G58A G67C] yielded a yeast fitness of 0.988. In the case of GUUCCGUUGGCGUAAUGGUAACGCGUCUCCCUCCUAAGGAGAAGACUGCGGGUUCGAGCCCCGUACGGAGCG [U59C A70G], the yeast fitness is reported as 1.01. For GUUCCGUUGGCGUAAUGGUAACGCGUCUCCCUCCUAAGGAGAAGACUGCGGGUUCGGGUCCCGUGCGGAACG [A57G A65G], the yeast fitness was 1.02. With GUUCCGUUGGCGUAAUGGUAACGCGUCUCCCUCCUAAGGAGAAGACUGCGGGUUCGUGUCCCGUCGGGAACG [A57U A65C C66G] the yeast fitness was at most 0.5. For GUUCCGUUGGCGUAAUGGUAACGCGUCUCCCUCCUAAGGAGAAGACUGCGGGUUCGAAUCCCGUACGGUACG [G58A A69U], the yeast fitness was 0.986. For GUUCCGUUGGCGUAAUGGUAACGCGUCUCCCUCCUAAGGAGAAGACUGCGGGUUCGCGUCCCGUACGGAGCG [A57C A70G], the yeast fitness was 0.664. For GUUCCGUUGGCGUAAUGGUAACGCGUCUCCCUCCUAAGGAGAAGACUGCGGGUUCGAGUCACGUUCGGAACG [C61A A65U], the yeast fitness was 0.604. Variant GUUCCGUUGGCGUAAUGGUAACGCGUCUCCCUCCUAAGGAGAAGACUGCGGGUUCGAGUCGCAUACGGAUCG [C61G G63A A70U] has a yeast fitness of 0.562. Work on GUUCCGUUGGCGUAAUGGUAACGCGUCUCCCUCCUAAGGAGAAGACUGCGGGUUCGGGUCCCGUACGGAGCG [A57G A70G] yielded a yeast fitness of 0.889. In the case of GUUCCGUUGGCGUAAUGGUAACGCGUCUCCCUCCUAAGGAGAAGACUGCGGGUUCGAGACCCGUUCGGAACG [U59A A65U], the yeast fitness is reported as 0.636. For GUUCCGUUGGCGUAAUGGUAACGCGUCUCCCUCCUAAGGAGAAGACUGCGGGUUCGGGUCCCGCCCGGAACG [A57G U64C A65C], the yeast fitness was 0.506. GUUCCGUUGGCGUAAUGGUAACGCGUCUCCCUCCUAAGGAGAAGACUGCGGGUUCGCGUCCCGGAUGGAACG [A57C U64G C66U] gave a yeast fitness of at most 0.5. GUUCCGUUGGCGUAAUGGUAACGCGUCUCCCUCCUAAGGAGAAGACUGCGGGUUCGGGUCCCGUGUGGAACG [A57G A65G C66U] gave a yeast fitness of 0.65. GUUCCGUUGGCGUAAUGGUAACGCGUCUCCCUCCUAAGGAGAAGACUGCGGGUUCGCGUUCCGUACGGCACG [A57C C60U A69C] showed a yeast fitness of at most 0.5. GUUCCGUUGGCGUAAUGGUAACGCGUCUCCCUCCUAAGGAGAAGACUGCGGGUUCGAGCCCCGUACGAAACG [U59C G68A] gave a yeast fitness of 0.817. GUUCCGUUGGCGUAAUGGUAACGCGUCUCCCUCCUAAGGAGAAGACUGCGGGUUCUAGUCCCGUACGGCACG [G56U A69C] showed a yeast fitness of 0.717. With GUUCCGUUGGCGUAAUGGUAACGCGUCUCCCUCCUAAGGAGAAGACUGCGGGUUCGUGUCCCGUACGCAACG [A57U G68C] the yeast fitness was 0.652. GUUCCGUUGGCGUAAUGGUAACGCGUCUCCCUCCUAAGGAGAAGACUGCGGGUUCGAGUCAUGUUCGGCACG [C61A C62U A65U A69C] gave a yeast fitness of 0.52. GUUCCGUUGGCGUAAUGGUAACGCGUCUCCCUCCUAAGGAGAAGACUGCGGGUUCGAGAUCCGUACGGAACG [U59A C60U] gave a yeast fitness of 0.74.
